# Rows were chosen to be rich in hits. Some 2.6% of all compounds tested hit in one or more screens of this group.
# CHT allo act – allosteric activators of human choline transporter CHT; Q9GZV3; B-score at 10 µM; 310,000 compounds, 0.49% hits; CHT-expressing cells, membrane potential dye, choline EC20; hits give high values; LV-AA mutant CHT in HEK293 cells; AID 488977;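 active = initial fluorescence not abnormally high and integrated response B-score, plate-corrected, over 3 SD above library mean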
# Target sequence (Q9GZV3 whole entry, looked up): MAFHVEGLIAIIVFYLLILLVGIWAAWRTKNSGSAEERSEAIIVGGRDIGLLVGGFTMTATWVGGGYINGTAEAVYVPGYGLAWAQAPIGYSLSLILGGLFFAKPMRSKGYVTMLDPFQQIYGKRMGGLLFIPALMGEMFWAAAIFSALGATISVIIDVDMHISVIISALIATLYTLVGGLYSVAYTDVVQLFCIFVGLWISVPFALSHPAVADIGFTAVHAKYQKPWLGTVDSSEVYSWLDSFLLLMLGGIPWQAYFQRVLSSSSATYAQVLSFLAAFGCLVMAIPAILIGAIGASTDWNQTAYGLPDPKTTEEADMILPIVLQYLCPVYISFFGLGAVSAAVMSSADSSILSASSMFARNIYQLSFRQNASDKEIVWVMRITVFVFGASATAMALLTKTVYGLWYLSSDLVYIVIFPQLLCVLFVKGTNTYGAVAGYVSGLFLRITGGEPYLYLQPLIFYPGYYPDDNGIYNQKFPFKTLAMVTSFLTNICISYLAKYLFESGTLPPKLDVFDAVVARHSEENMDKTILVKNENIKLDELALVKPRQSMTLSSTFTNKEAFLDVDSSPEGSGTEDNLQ
# CHT inh – inhibits the human high affinity choline transporter. B-score at 10 µM. AID 488975. 310,000 compounds, 0.86% hits. CHT-expressing cells, membrane potential dye, choline response; hits give low values;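 active = B-score over 3 SD under the library average, and starting fluorescence ratio not unusually high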;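 also: choline stimulus applied at its EC90 after an EC20 pre-addition; B-score computed on integrated fluorescence ratio after choline addition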
# T cruzi repl – T. cruzi replication inhibition | T. cruzi beta-gal in NIH3T3, luminescence, 90 h | AID 1885 | 300,000 compounds, 1.4% hits | inhibition, % (concentration not given with the values);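 active = mean inhibition across valid replicates above about 55%, limit read from the data; inconclusive = mean below that limit but half or more replicates reach it; inactive = mean below it, under half of replicates reach it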;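 also: signal also drops with host cell toxicity which is not excluded here; higher percent means less beta-gal luminescence so fewer parasites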
#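 System – NIH/3T3 host cells with β-galactosidase reporter T. cruzi · Doses – single 50 nL compound addition per well in DMSO · Reagent – 5000 T. cruzi trypomastigotes/well · Medium – Low-serum DMEM with 2% FBS · Timing – ≥90 h infection period, 3 h prior cell attachment · Evaluation – parasite load inhibition, % · Technique – GalScreen luminescence, 60 min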
# PolyA inhibitor – yeast polyadenylation inhibition. S. cerevisiae SKY197-pL101 polyadenylation reporter, beta-gal luminescence; efflux-impaired pdr1/pdr3 knockout yeast; score 100 = 6 SD above DMSO. activity score, % at 12 µM. 300,000 compounds, 0.02% hits. AID 1875;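 active = lowest replicate activity score at least 50, where 100 means six control SD above control mean; inconclusive = lowest score under 50 but half or more replicates reach 50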;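 also: yeast exposed to compound for 9 h at 30 °C; higher score means more reporter readthrough which indicates perturbed polyadenylation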
# CHT block conf – confirmation of human choline transporter CHT inhibitors; CHT activity remaining % of control (hits give low values), % at 10 µM; CHT-expressing cells, choline membrane potential dye; LV-to-AA substituted CHT, HEK293 cells; shares compounds with CHT inh; AID 493221; 2,400 compounds, 70% hits;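 active = choline transporter activity left, mean of duplicates at 10 µM, below buffer-only control mean minus 3 SD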;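 also: depolarization triggered by choline at its EC90 following an EC20 pre-addition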
# HEK293 MPD ctr – counter-screen for CHT inhibitors: effect in parental HEK293 cells. 2,400 compounds, 4% hits. shares compounds with CHT inh. membrane potential dye, choline response; active = decrease or increase beyond buffer ±3SD. membrane potential ratio readout (active if shifted either direction beyond buffer ±3SD; no single direction) at 10 µM;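 also: parental cells lack the transporter so any hit is non-specific; ratio is peak minus trough fluorescence over baseline after EC90 choline challenge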
# Hits are given with their value; n = inactive; u = inconclusive; x = not tested or not shown.
SMILES,CHT allo act,CHT inh,T cruzi repl,PolyA inhibitor,CHT block conf,HEK293 MPD ctr
CC(=O)Oc1ccc(/C(C)=N\N2CCN(Cc3ccc(Cl)cc3)CC2)cc1,n,n,n,n,x,x
Cc1ccc(-c2nnc(N3CCCCC3)c3ccccc23)cc1,n,n,n,n,x,x
CCc1cccc(CC)c1NC(=O)c1cccc(NC(=O)c2ccccc2)c1,n,-5.6,n,n,65%,n
C=CCOC(=O)C1=C[C@H](c2cn(C(C)=O)c3ccccc23)C[C@H](OCCCCO)O1,n,n,n,n,x,x
O=C(CSc1ccncc1)Nc1ccc2ccccc2c1,n,n,u,n,x,x
CC(C)c1ccc(-c2nc3ccccc3s2)cc1,n,-8.4,n,n,n,n
CCOC(=O)CNC(=O)CSc1nc(Cc2ccccc2)nc2ccccc12,n,-6.6,n,n,n,n
C=CCOC(=O)C1=C[C@@H](c2cn(C(C)=O)c3ccccc23)C[C@@H](OCCCCO)O1,n,-5.3,n,n,n,n
COc1ccc(OCC(O)CNC(C)c2ccccc2)cc1 (stereo not given),n,n,n,n,x,x
CC(C(=O)NC(N)=O)N1C(=O)NC(c2ccccc2)(c2ccccc2)C1=O (stereo not given),n,n,n,n,x,x
N#CCCn1cc(/C=C2\NC(=S)N(c3ccccc3)C2=O)c(-c2ccc(F)cc2)n1,n,-6.8,n,n,60%,n
Cc1cccc(C)c1NC(=O)c1cnccn1,n,n,n,n,x,x
CC(C)Cc1csc(NC(=O)c2ccc(Br)cc2)c1C(=O)O,n,-10,n,n,61%,n
COc1ccccc1C(c1c(O)nc(SC)[nH]c1=O)c1c(O)nc(SC)[nH]c1=O,n,n,n,n,n,n
COc1ccc(N(C)S(=O)(=O)c2cccc(C(=O)NC3CCC(C)CC3)c2)cc1 (stereo not given),n,-6.3,n,n,65%,n
O=C(NC1CCCCCCC1)c1ccc(S(=O)(=O)N2CCCC2)cc1,n,-11,n,n,44%,n
COc1ccccc1-c1coc2cc(O)cc(O)c2c1=O,n,-5.9,n,n,65%,n
Cc1ccc(S(=O)(=O)Nc2ccccc2C(=O)N2CCN(C)CC2)cc1,n,n,n,n,x,x
Cn1nccc1C(=O)N1CCOCC1,n,n,n,n,x,x
NS(=O)(=O)c1ccc(CCNC(=O)COC(=O)Cc2c(F)cccc2Cl)cc1,n,n,n,n,x,x
CCCn1c(=O)c(C(=O)NCc2ccccn2)c(O)c2ccccc21,n,-5.7,x,x,n,n
C/C(=N\NC(=O)CN1CCN(Cc2ccccc2)CC1)c1cccs1,n,n,n,n,x,x
O=[N+]([O-])c1nn(-c2ccccc2)n(O)c1=NCc1ccc2c(c1)OCO2,n,n,n,n,x,x
CCc1oc(C(=O)O)cc1COC,n,-11,n,n,n,n
Cc1cccc(-c2nnc3n2N=C(c2ccccc2)CS3)c1,n,n,n,n,x,x
SMILES,CHT allo act,CHT inh,T cruzi repl,PolyA inhibitor,CHT block conf,HEK293 MPD ctr
COc1ccc(CCC(C)NCc2cccc(Br)c2)cc1 (stereo not given),n,n,n,n,x,x
CCc1cccc(CC)c1NC(=O)c1cccc(S(=O)(=O)N2CCN(C)CC2)c1,n,-5.8,n,n,39%,n
Cc1ccc(C)c(C(=O)COc2ncnc3ccccc23)c1,n,-5.2,n,n,42%,n
Cn1c(CN2CCCCC2)nc2cc(NC(=O)c3ccccc3Cl)ccc21,n,-7.5,n,n,40%,n
Cc1nn2c(N3CCN(C)CC3)c3c(nc2c1-c1ccccc1)CCCC3,n,-9.6,n,n,32%,n
O=C(CC1C(=O)NCCN1C(=O)Nc1ccccc1)Nc1cc(Cl)cc(Cl)c1 (stereo not given),n,-5,n,n,16%,n
CC(=O)C(Sc1nn(C)c(=S)s1)C(=O)Nc1ccccc1 (stereo not given),n,-5.4,n,n,49%,n
CCCc1nnc(NC(=O)c2nc(S(=O)(=O)Cc3cccc(C)c3)ncc2Cl)s1,n,-5.2,n,n,30%,n
CCOC(=O)c1cnc2c(C)c(Cl)ccc2c1N1CCOCC1,n,n,n,u,x,x
CCn1cc(C(=O)NCCCN2CCCC(C)C2)c(=O)c2cc(S(=O)(=O)N3CCc4ccccc4C3)ccc21 (stereo not given),n,-16,n,n,20%,3.6
COc1ccc(-n2c(-c3ccc(Br)cc3)c[n+]3c2CCC3)cc1,n,n,n,n,x,x
CC(C)=CCN1CCN(Cc2nc(-c3ccc(F)cc3)cs2)CC1CCO (stereo not given),n,-5.4,n,n,n,n
COc1cccc(N2CC(NS(=O)(=O)c3ccc4ccccc4c3)CC2=O)c1 (stereo not given),n,n,n,n,x,x
COC(=O)CCSc1nc(N2CCOCC2)c2c(c1C#N)CC(C)(C)OC2,n,n,n,n,x,x
COc1cc(-c2nnc(SCC(=O)c3ccc(C)cc3)o2)cc(OC)c1OC,n,n,n,n,x,x
CCC(=O)N1CCc2cc(Br)cc(S(=O)(=O)NC3CCN(Cc4ccccc4)CC3)c21,n,-9,n,n,38%,3.2
CCN(CC)S(=O)(=O)c1ccc(N2CCCC2)c(NC(=O)Cc2c(F)cccc2Cl)c1,n,n,n,n,x,x
CCn1c(NCc2ccccc2NS(=O)(=O)c2ccc(C)cc2)nc2ccccc21,n,n,n,n,x,x
CS(=O)(=O)Nc1ccccc1C(=O)NCCSc1ccccc1,n,-6.5,n,n,71%,n
CCCCNC(=O)Nc1c(C(=O)OCC)[nH]c2ccccc12,n,n,n,n,x,x
CCCS(=O)(=O)N1CCN(CCN2C(=O)c3cccc4cccc(c34)C2=O)CC1,n,n,n,n,x,x
Cc1ccc(-c2csc(NC(=O)c3ccccc3F)c2C(=O)O)cc1,n,-5.1,n,n,45%,n
O=[N+]([O-])c1c(Nc2cccc(O)c2)cc(Cl)c2nonc12,n,-7.4,60,n,28%,n
O=C(NCC1CCCN(Cc2ccc3c(c2)OCCO3)C1)c1ccc2c(c1)OCO2 (stereo not given),n,n,n,n,x,x
Cc1sc2ncn(CCn3cnc4sc(C)c(C)c4c3=O)c(=O)c2c1C,n,n,n,n,x,x
